Active and inactive are the calls of the source. The calls are words filed in the database; no cut-off is given here.
Columns and labels:
Mus musculus [1] = assay: Hepatoprotective activity in ICR mouse assessed as serum TBIL levels at 240 umol/kg/day administered po for 2 months (reference value: 0.63 +/- 0.09 microM); type: functional
Mus musculus [2] = assay: Hepatoprotective activity in ICR mouse assessed as serum AST levels at 240 umol/kg/day administered po for 2 months (reference value: 107.25 +/- 2.77 U/L); type: functional
Mus musculus [3] = assay: Hepatoprotective activity in ICR mouse assessed as midzonal mitosis at 240 umol/kg/day administered po for 2 months by histopathological analysis; type: functional, organism-based
In short: (§1)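 Liver slices from male ICR mice (20.0 ± 2.0 g) were examined histopathologically after 240 µmol/kg/day dosing; normal controls received the same volume of vehicle.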

[4] = Antioxidant activity assessed as hydroxyl radical scavenging activity after 60 mins; type: functional
Mus musculus [5] = assay: Hepatoprotective activity in ICR mouse assessed as liver weight at 240 umol/kg/day administered po for 2 months (reference value: 1.49 +/- 0.42 g); type: functional
Mus musculus [6] = assay: Toxicity in ICR mouse assessed as body weight at 240 umol/kg/day administered po for 2 months (reference value: 36.8 +/- 0.70 g); type: organism-based; settings: in vivo
Mus musculus [7] = assay: Antioxidant activity in ICR mouse assessed as hepatic GSH levels at 240 umol/kg/day administered po for 2 months (reference value: 43.38 +/- 4.59 microM); type: functional
In short: (§2)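 Male ICR mice (20.0 ± 2.0 g) received 240 µmol/kg/day; normal controls got an equal volume of vehicle. Commercial kits measured serum SOD, CAT and MDA and hepatic GSH and GSSG, with the GSH/GSSG ratio calculated. Groups were compared with normal and CF groups.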

[8] = Antioxidant activity assessed as DPPH radical scavenging activity after 30 mins; type: functional
Mus musculus [9] = assay: Antioxidant activity in ICR mouse assessed as hepatic GSH to GSSG ratio at 240 umol/kg/day administered po for 2 months (reference value: 16.4 +/- 2.34); type: functional; in short: as §2
Mus musculus [10] = assay: Antioxidant activity in ICR mouse assessed as hepatic GSSG levels at 240 umol/kg/day administered po for 2 months (reference value: 2.91 +/- 0.31 microM); type: functional; in short: as §2
Mus musculus [11] = assay: Hepatoprotective activity in ICR mouse assessed as liver coefficient at 240 umol/kg/day administered po for 2 months (reference value: 40.50 +/- 0.71 mg/g); type: functional
Mus musculus [12] = assay: Hepatoprotective activity in ICR mouse assessed as serum ALT levels at 240 umol/kg/day administered po for 2 months (reference value: 36.25 +/- 1.08 U/L); type: functional
Mus musculus [13] = assay: Hypolipidemic activity in Triton WR 1339-induced acute hyperlipidemic ICR mouse model assessed as decrease in plasma triglyceride levels at 240 umol/kg, ig for one week followed by Triton WR 1339 challenge on day 6 measured after 24 hrs; type: functional; parameters: scale not given: the % may be the effect or the level left
In short: (§3)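 Acute hyperlipidemia was induced with Triton WR 1339 in mice given 240 µmol/kg intragastrically for 7 days. Plasma TG and TC are expressed as percent reduction, and plasma MDA in nmol/mL. Data are mean ± SEM, n=8, compared against the blank and model groups.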

Mus musculus [14] = assay: Hypolipidemic activity in Triton WR 1339-induced acute hyperlipidemic ICR mouse model assessed as decrease in total cholesterol levels in plasma at 240 umol/kg, ig for one week followed by Triton WR 1339 challenge on day 6 measured after 24 hrs; type: functional; parameters: scale not given: the % may be the effect or the level left; in short: as §3
Mus musculus [15] = assay: Antioxidant activity in ICR mouse assessed as serum SOD levels at 240 umol/kg/day administered po for 2 months (reference value: 337.64 +/- 4.82 U/ml); type: functional; in short: as §2
Mus musculus [16] = assay: Hepatoprotective activity in ICR mouse assessed as hypertrophy at 240 umol/kg/day administered po for 2 months by histopathological analysis; type: functional, organism-based; in short: as §1
Mus musculus [17] = assay: Hypolipidemic activity in Triton WR 1339-induced acute hyperlipidemic ICR mouse model assessed as decrease in malonaldehyde levels in plasma at 240 umol/kg, ig for one week followed by Triton WR 1339 challenge on day 6 measured after 24 hrs; type: functional; parameters: scale not given: the % may be the effect or the level left; in short: as §3
Mus musculus [18] = assay: Hepatoprotective activity in ICR mouse assessed as centrilobular hypertrophy at 240 umol/kg/day administered po for 2 months by histopathological analysis; type: functional, organism-based; in short: as §1
Mus musculus [19] = assay: Antioxidant activity in ICR mouse assessed as serum CAT levels at 240 umol/kg/day administered po for 2 months (reference value: 2.83 +/- 0.22 U/ml); type: functional; in short: as §2
Mus musculus [20] = assay: Hepatoprotective activity in ICR mouse assessed as hepatocyte hyperplasia at 240 umol/kg/day administered po for 2 months by histopathological analysis; type: functional, organism-based; in short: as §1
Mus musculus [21] = assay: Antioxidant activity in ICR mouse assessed as serum MDA levels at 240 umol/kg/day administered po for 2 months (reference value: 6 +/- 0.20 microM); type: functional; in short: as §2
Mus musculus [22] = assay: Hepatoprotective activity in ICR mouse assessed as serum APK levels per 100 ml at 240 umol/kg/day administered po for 2 months (reference value: 20.02 +/- 0.61 U); type: functional

Structure (SMILES) | Activity (Mus musculus [1]) | Activity (Mus musculus [2]) | Activity (Mus musculus [3]) | Activity [4] | Activity (Mus musculus [5]) | Activity (Mus musculus [6]) | Activity (Mus musculus [7]) | Activity [8] | Ratio (Mus musculus [9]) | Activity (Mus musculus [10]) | Activity (Mus musculus [11]) | Activity (Mus musculus [12]) | Activity (Mus musculus [13]) | Activity (Mus musculus [14]) | Activity (Mus musculus [15]) | Activity (Mus musculus [16]) | Activity (Mus musculus [17]) | Activity (Mus musculus [18]) | Activity (Mus musculus [19]) | Activity (Mus musculus [20]) | further results
CCOC(=O)C(C)(C)Oc1ccc(Cl)cc1 [CLOFIBRATE] | 13.09 µM | 157.5 U/L | inactive | inactive | 1.77 g | 33.8 g | 11.6 µM | inactive | 2.1 | 6.24 µM | 52.12 mg/g | 63.13 U/L | 24% | 23% | 228.32 U/ml | inactive | 14% | inactive | 3.86 U/ml | inactive | Activity (Mus musculus [21]): 7.79 µM; Activity (Mus musculus [22]): 28.64 U
CC(C)(Oc1ccc(Cl)cc1)C(=O)OCCc1ccc(O)c(O)c1 | 0.95 µM | 121.37 U/L | Active | Active | 1.48 g | 33.4 g | 22.87 µM | Active | 4.1 | 4.85 µM | 44.17 mg/g | 39.75 U/L | 30% | 33% | 275.2 U/ml | Active | 29% | Active | 2.04 U/ml | Active | Activity (Mus musculus [21]): 6.44 µM; Activity (Mus musculus [22]): 17.57 U

From ChEMBL document CHEMBL4152350, “A new multifunctional hydroxytyrosol-clofibrate with hypolipidemic, antioxidant, and hepatoprotective effects” (Bioorg Med Chem Lett, 2018)
